Reference: ChEMBL document CHEMBL4130608, “Isolation, Derivative Synthesis, and Structure-Activity Relationships of Antiparasitic Bromopyrrole Alkaloids from the Marine Sponge Tedania brasiliensis” (J Nat Prod, 2018)
pEC50, pIC50: −log10 of the molar value. In brackets after ≈: the same amount, converted by molar mass.

Tests used:
[1] = test system: Plasmodium falciparum; assay: Antiplasmodial activity against drug-sensitive blood stage Plasmodium falciparum 3D7 by SYBR green 1 staining based fluorescence assay; format: functional, organism-based
How it was run: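 Sorbitol-synchronized ring-stage 3D7 exposed to a range of concentrations (samples in 0.05% DMSO), in triplicate. Then lysed with Tris/EDTA/saponin/Triton buffer containing SYBR Green I (1:20000) for 30 min. IC50 from curve fitting against untreated growth.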

[2] = test system: Leishmania amazonensis; assay: Antileishmanial activity against Leishmania amazonensis MHOM/BR/1973/M2269 promastigotes after 24 hrs by MTT assay; format: functional, organism-based; conditions: MHOM/BR/1973/M2269, 24 h
How it was run: (§1)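 Promastigotes (L. amazonensis, L. infantum; 26 °C, M199 with 20% heat-inactivated FBS, hemin, adenine, L-glutamine, plus 5% human urine for L. infantum) or T. cruzi Y epimastigotes (LIT with hemin, 10% FCS, 28 °C). Exposed to a series of concentrations for 24 h. Viability read by MTT. EC50 from sigmoidal fit of concentration–response. Triplicates, repeated two or three times.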

[3] = test system: Trypanosoma cruzi; assay: Antitrypanosomal activity against Trypanosoma cruzi Y epimastigotes after 24 hrs by MTT assay; format: functional, organism-based; how it was run: as §1
[4] = test system: Leishmania infantum; assay: Antileishmanial activity against Leishmania infantum MHOM/BR/1972/LD promastigotes after 24 hrs by MTT assay; format: functional, organism-based; how it was run: as §1
[5] = test system: Plasmodium falciparum; assay: Antiplasmodial activity against chloroquine/pyrimethamine-resistant Plasmodium falciparum K1 assessed as reduction in [3H]hypoxanthine incorporation pretreated for 48 hrs followed by [3H]hypoxanthine addition measured after 24 hrs by liquid scintillation counting method; format: functional, organism-based
[6] = Cytotoxicity against human HepG2 cells after 24 hrs by MTT assay; format: cell-based; conditions: read-out: MDL50
How it was run: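 HepG2 cells grown in RPMI-1640 with 10% FBS, seeded at 5 × 10^3 cells/well and allowed to adhere for 18 h. Exposed to 1,000–1 μg/mL for 24 h at 37 °C, 5% CO2. MTT (5 mg/mL stock) added for 3 h, formazan dissolved in DMSO, absorbance read at 570 and 630 nm. Viability expressed as % of untreated control after background subtraction.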

[7] = Selectivity index, ratio of MDL50 for human HepG2 cells to IC50 for drug-sensitive blood stage Plasmodium falciparum 3D7; format: toxicity; conditions: HepG2 cells versus blood stage Plasmodium falciparum 3D7, read-out: Selectivity Index
[8] = test system: Plasmodium falciparum; assay: Antiplasmodial activity against chloroquine/cycloguanil/pyrimethamine-resistant blood stage Plasmodium falciparum K1 by SYBR green 1 staining based fluorescence assay; format: functional, organism-based
How it was run: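 Freshly sorbitol-synchronized ring stages were exposed in triplicate to a concentration series, solubilized in 0.05% DMSO (v/v), alongside sample-free cultures. Cells were lysed for 30 min in 20 mM Tris pH 7.5, 5 mM EDTA, 0.008% saponin and 0.08% Triton X-100 with SYBR green I (1:20000). IC50 was obtained by curve fitting against untreated growth.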

[9] = test system: BMDM; assay: Cytotoxicity against BALB/c mouse BMDM after 24 hrs by MTT assay; format: cell-based
How it was run: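 Differentiated BALB/c female mouse bone marrow macrophages incubated at 37 °C with increasing concentrations for 24 h. Viability read by MTT and CC50 calculated.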

[10] = test system: Leishmania amazonensis; assay: Antileishmanial activity against Leishmania amazonensis amastigotes infected in BALB/c mouse BMDM assessed as reduction in intracellular amastigotes after 24 hrs by microscopic analysis; format: functional, organism-based
How it was run: (§2)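 BALB/c bone marrow macrophages infected with stationary-phase L. amazonensis promastigotes (MOI 10) for 1 h, then washed and held 24 h at 33 °C, 5% CO2. Treated with 6.125, 25, 50 or 100 μM for 24 h at 33 °C. Cells MeOH-fixed and stained. Amastigotes counted in 300 cells per coverslip on triplicate coverslips. Expressed as % reduction versus untreated infected cells. Two independent experiments.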

[11] = test system: Leishmania amazonensis; assay: Antileishmanial activity against Leishmania amazonensis amastigotes infected in BALB/c mouse BMDM assessed as reduction in intracellular amastigotes at 100 uM after 24 hrs by microscopic analysis relative to control; format: functional; parameters: scale not given: the % may be the effect or the level left; how it was run: as §2
[12] = test system: Leishmania amazonensis; assay: Antileishmanial activity against Leishmania amazonensis amastigotes infected in BALB/c mouse BMDM assessed as reduction in intracellular amastigotes at 50 uM after 24 hrs by microscopic analysis relative to control; format: functional; parameters: scale not given: the % may be the effect or the level left; how it was run: as §2
[13] = test system: Leishmania amazonensis; assay: Antileishmanial activity against Leishmania amazonensis amastigotes infected in BALB/c mouse BMDM assessed as reduction in intracellular amastigotes at 6.125 uM after 24 hrs by microscopic analysis relative to control; format: functional; parameters: scale not given: the % may be the effect or the level left; how it was run: as §2
[14] = test system: Leishmania amazonensis; assay: Antileishmanial activity against Leishmania amazonensis amastigotes infected in BALB/c mouse BMDM assessed as reduction in intracellular amastigotes at 25 uM after 24 hrs by microscopic analysis relative to control; format: functional; parameters: scale not given: the % may be the effect or the level left; how it was run: as §2
[15] = test system: Leishmania donovani; assay: Antileishmanial activity against Leishmania donovani MHOM/ET/67/L82 amastigote forms after 72 hrs by alamar blue staining based fluorescence assay; format: functional, organism-based; conditions: MHOM/ET/67/L82, 72 h
[16] = test system: Trypanosoma brucei rhodesiense; assay: Antitrypanosomal activity against Trypanosoma brucei rhodesiense STIB 900 bloodstream forms after 72 hrs by alamar blue staining based fluorescence assay; format: functional, organism-based; conditions: STIB 900, 72 h

SMILES | pIC50 [1] | pEC50 [3] | pEC50 [2] | pEC50 [4] | further results
NC1=N/C(=C\CCNC(=O)c2cc(Br)c[nH]2)C(=O)N1 |  |  |  |  | IC50 [5]: 1.34 mg/L (≈ 4.11 µM)
CC1(C)N=C(N)N=C(N)N1c1ccc(Cl)cc1 [CYCLOGUANIL] | 8.00 |  |  |  | pIC50 [8]: 6.27
O=C(NCCCNCCCCNCCCNC(=O)c1cc(Br)c(Br)[nH]1)c1cc(Br)c(Br)[nH]1 | 5.70 | < 4.00 | 4.36 | 4.72 to 4.74 | CC50 [9]: > 100 µM; Activity [10]: Dose-dependent effect; CC50 at 24 h [6]: 99 µM; Activity [11]: 81.2%; Activity [12]: 51%; Activity [13]: 27.3%; selectivity ratio [7]: 52; Activity [14]: 45.4%
O=C(NCCCCNCCCNC(=O)c1ccc(F)[nH]1)c1ccc(F)[nH]1 | < 5.00 | < 4.00 | < 4.00 | < 4.00 | 
O=C(NCCCCNCCCNC(=O)c1cc(Cl)c(Cl)[nH]1)c1cc(Cl)c(Cl)[nH]1 | < 5.00 | < 4.00 | < 4.00 | < 4.00 | 
Cc1ccc(C(=O)NCCCCNCCCNC(=O)c2ccc(C)s2)s1 | < 5.00 | < 4.00 | < 4.00 | < 4.00 | 
O=C(NCCCCNCCCNC(=O)c1ccc(Br)s1)c1ccc(Br)s1 | < 5.00 | < 4.00 | 4.12 | 4.70 | CC50 [9]: > 100 µM; Activity [10]: Dose-dependent effect; Activity [11]: 79.5%; Activity [12]: 58.8%; Activity [13]: 46.4%; Activity [14]: 41.5%
NC1NC(=O)/C(=C2/CCNC(=O)c3[nH]cc(Br)c32)N1 (stereo not drawn) [SPONGIACIDIN B] |  |  |  |  | IC50 [5]: 1.09 mg/L (≈ 3.34 µM)
[N-]=[N+]=NCC(=O)N(CCCCNC(=O)c1cc(Br)c(Br)[nH]1)CCCNC(=O)c1cc(Br)c(Br)[nH]1 | < 5.00 | < 4.30 | < 4.00 | < 4.00 | 
O=C(NCCCCNCCCNC(=O)c1nc2ccccc2[nH]1)c1nc2ccccc2[nH]1 | < 5.00 | < 4.00 | < 4.00 | < 4.00 | 
CC(=O)N(CCCCNC(=O)c1cc(Br)c(Br)[nH]1)CCCNC(=O)c1cc(Br)c(Br)[nH]1 | < 5.00 | < 4.00 | < 4.00 | < 4.00 | 
NC[C@H]1[C@@H]2CN3C(=O)c4cc(Br)c(Br)n4[C@H]4NC(N)=N[C@]43[C@H]2[C@@]2(N=C(N)N[C@@H]2O)[C@@H]1Cl |  |  |  |  | IC50 [5]: 1.48 mg/L (≈ 2.56 µM); IC50 [15]: 1.48 mg/L (≈ 2.56 µM); IC50 [16]: 0.46 mg/L (≈ 0.796 µM)
Cc1ccc(C(=O)NCCCCNCCCNC(=O)c2ccc(C)o2)o1 | < 5.00 | < 4.00 | < 4.00 | < 4.00 | 
Cc1cccc(C(=O)NCCCCNCCCNC(=O)c2cccc(C)n2)n1 | < 5.00 | < 4.00 | < 4.00 | < 4.00 | 
O=C(O)CC1CNC(=O)c2cc(Br)c(Br)n21 (stereo not drawn) |  |  |  |  | IC50 [15]: 3.85 mg/L (≈ 10.9 µM); IC50 [16]: 1.53 mg/L (≈ 4.35 µM)
O=C(NCCCCNCCCNC(=O)c1ccc[nH]1)c1ccc[nH]1 | < 5.00 | < 4.00 | < 4.00 | < 4.00 | 

Second part, led by results:

pIC50 [1] | pEC50 [3] | SMILES | pEC50 [2] | pEC50 [4] | further results
< 5.00 | < 4.00 | O=C(NCCCCNCCCNC(=O)c1cccc(Cl)n1)c1cccc(Cl)n1 | < 4.00 | < 4.00 | 
< 5.00 | < 4.00 | O=C(NCCCCNCCCNC(=O)c1cc2ccccc2[nH]1)c1cc2ccccc2[nH]1 | < 4.00 | < 4.00 | 
< 5.00 | < 4.00 | O=C(NCCCCCCCCNC(=O)c1cc(Br)c(Br)[nH]1)c1cc(Br)c(Br)[nH]1 | < 4.00 | < 4.00 | 
5.15 | < 4.00 | O=C(NCCCCNCCCNC(=O)c1cc(Br)c[nH]1)c1cc(Br)c[nH]1 | < 4.00 | < 4.00 | CC50 at 24 h [6]: ≥ 400 µM; selectivity ratio [7]: ≥ 54
5.40 | < 4.00 | CN(CCCCNC(=O)c1cc(Br)c(Br)[nH]1)CCCNC(=O)c1cc(Br)c(Br)[nH]1 | < 4.00 | < 4.00 | CC50 at 24 h [6]: 160 µM; selectivity ratio [7]: 35
< 5.00 | 5.15 | O=C(NCCCCCNC(=O)c1cc(Br)c(Br)[nH]1)c1cc(Br)c(Br)[nH]1 | 4.72 | 4.62 | CC50 [9]: 52 µM
< 5.00 | < 4.30 | O=C(NCCCCCNC(=O)c1ccc[nH]1)c1ccc[nH]1 | < 4.00 | < 4.00 | 
< 5.00 | 4.62 | O=C(NCCSCCNC(=O)c1cc(Br)c(Br)[nH]1)c1cc(Br)c(Br)[nH]1 | 4.37 | 4.62 | CC50 [9]: 66 µM
5.52 | < 4.00 | O=C(NCCCCNCCCNC(=O)c1cc(Br)c(Br)o1)c1cc(Br)c(Br)o1 | 4.74 | 4.64 | CC50 [9]: 82 µM; Activity [10]: Dose-dependent effect; CC50 at 24 h [6]: ≥ 400 µM; Activity [11]: 77.4%; Activity [12]: 60%; Activity [13]: 55.6%; selectivity ratio [7]: ≥ 125; Activity [14]: 35%
5.70 | < 4.00 | O=C(NCCCCCCNCCCCCCNC(=O)c1cc(Br)c(Br)[nH]1)c1cc(Br)c(Br)[nH]1 | < 4.00 | < 4.00 | CC50 at 24 h [6]: 263 µM; selectivity ratio [7]: 101
